Results as given in ChEMBL document CHEMBL4622964, “Designing Dihydrofolate Reductase Inhibitors as X-ray Radiosensitizers to Reverse Radioresistance of Cervical Cancer” (ACS Med Chem Lett, 2020).

Tests used:
[1] = Cytotoxicity against human Ect1 cells assessed as reduction in cell viability by MTT assay; format: cell-based
Procedure, shortened: (§1)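 MTT viability assay in Ect1/E6E7 normal ectocervical epithelial cells, with the test agent alone (0 Gy) or combined with 4 Gy X-rays. IC50 values are in μM.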

[2] = Cytotoxicity against human Ect1 cells assessed as reduction in cell viability in presence of 4 Gy irradiation by MTT assay; format: cell-based; conditions: light or radiation study; procedure, shortened: as §1
[3] = tested on: HeLa; assay: Antiproliferative activity against human HeLa cells assessed as reduction in cell viability preincubated for 12 hrs followed by 4 Gy irradiation and measured after 60 hrs by MTT assay; format: functional, cell-based; conditions: light or radiation study
Procedure, shortened: (§2)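 MTT viability assay in HeLa cancer cells, with the test agent alone (0 Gy) or combined with 4 Gy X-rays. IC50 values are in μM. Sensitivity enhancement ratio = IC50(0 Gy)/IC50(4 Gy).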

[4] = tested on: HeLa; assay: Antiproliferative activity against human HeLa cells assessed as reduction in cell viability incubated for 12 hrs by MTT assay; format: functional, cell-based; procedure, shortened: as §2
[5] = tested on: HeLa; assay: Ratio of IC50 for antiproliferative activity against human HeLa cells assessed as reduction in cell viability incubated for 12 hrs to IC50 for antiproliferative activity against human HeLa cells assessed as reduction in cell viability preincubated for 12 hrs followed by 4 Gy irradiation and measured after 60 hrs by MTT assay; format: functional; procedure, shortened: as §2
[6] = Safety index, ratio of IC50 for cytotoxicity against human Ect1 cells assessed as reduction in cell viability to IC50 for antiproliferative activity against human HeLa cells assessed as reduction in cell viability incubated for 12 hrs by MTT assay; format: toxicity, cell-based; conditions: Ect1 cells versus HeLa cells, read-out: Ratio IC50
Procedure, shortened: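 Safe index SI0 from MTT assay without irradiation: IC50 in Ect1/E6E7 normal ectocervical cells divided by IC50 in HeLa cells.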

[7] = biological target: T1, Dihydrofolate reductase (Homo sapiens, UniProt P00374); assay: Inhibition of recombinant human DHFR using dihydrofolate as substrate in presence of NADPH
T1 sequence (P00374 whole entry): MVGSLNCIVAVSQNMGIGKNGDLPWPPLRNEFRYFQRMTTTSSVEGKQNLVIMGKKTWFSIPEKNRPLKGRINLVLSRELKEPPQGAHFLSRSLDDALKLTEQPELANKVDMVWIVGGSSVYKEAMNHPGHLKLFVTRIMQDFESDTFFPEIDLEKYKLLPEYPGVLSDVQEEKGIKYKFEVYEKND

[8] = Safety index, ratio of IC50 for cytotoxicity against human Ect1/E6E7 cells assessed as reduction in cell viability in presence of 4 Gy irradiation by MTT assay to antiproliferative activity against human HeLa cells assessed as reduction in cell viability preincubated for 12 hrs followed by 4 Gy irradiation and measured after 60 hrs by MTT assay; format: toxicity, cell-based; conditions: Ect1/E6E7 cells versus HeLa cells, read-out: Ratio IC50
Procedure, shortened: (§3)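 MTT viability assay on Ect1/E6E7 normal ectocervical cells and HeLa cells, with 0 or 4 Gy X-rays. SER = IC50(0 Gy)/IC50(4 Gy) in the same line; safe index SI4 = IC50 Ect1/E6E7 + 4 Gy divided by IC50 HeLa + 4 Gy.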

[9] = Ratio of IC50 for cytotoxicity against human Ect1 cells assessed as reduction in cell viability by MTT assay to cytotoxicity against human Ect1 cells assessed as reduction in cell viability in presence of 4 Gy irradiation by MTT assay; format: cell-based; conditions: read-out: Ratio IC50; procedure, shortened: as §3

SMILES | IC50 [1] | IC50 [2] | IC50 [3] | IC50 [4] | Ratio IC50 [5] | selectivity ratio at 12 h [6] | IC50 [7] | selectivity ratio at 60 h [8] | selectivity ratio [9]
Nc1nc(N)c2nc(-c3ccccc3)c(-c3ccccc3)nc2n1 | 59.3 µM | 38.1 µM | 14.8 µM | 32.6 µM | – | – | – | – | –
Nc1nc(N)c2nc(-c3ccco3)c(-c3ccco3)nc2n1 | 40.1 µM | 19.8 µM | 14.6 µM | 24.5 µM | 1.7 | 1.6 | 10.4 µM | 1.4 | 2
Nc1nc(N)c2nc3c4ccccc4c4ccccc4c3nc2n1 | > 80 µM | > 80 µM | > 80 µM | > 80 µM | – | – | > 50 µM | – | –
Nc1nc(N)c2nc3c4cccnc4c4ncccc4c3nc2n1 | 20 µM | 13.9 µM | 6.3 µM | 9.8 µM | 1.6 | 2 | 5.8 µM | 2.2 | 1.4
Nc1nc(N)c2nc(-c3cccs3)c(-c3cccs3)nc2n1 | 10.9 µM | 5.3 µM | 2.3 µM | 4.6 µM | 2 | 2.5 | 1.43 µM | 2.3 | 2.1
CN(Cc1cnc2nc(N)nc(N)c2n1)c1ccc(C(=O)N[C@@H](CCC(=O)O)C(=O)O)cc1 [METHOTREXATE] | 2.9 µM | 1.8 µM | 0.82 µM | 1.5 µM | – | – | – | – | –
